Each block holds one compound with its values, some of them ahead of it. The source made the active and inactive calls. No cut-off for these calls is given here.
Key:
[1] = test system: HeLa; assay: Downregulation of Mcl-1 expression in human HeLa cells at 250 to 500 nM after 24 hrs by Western blot analysis; assay type: functional, cell-based
Method in brief: (§1)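 HeLa cells treated for 24 or 48 h, washed twice with ice-cold PBS and lysed on ice 30 min; lysates spun at 15000 ×g, 4 °C. Protein (20 μg) resolved by SDS–PAGE on 7.5–15% gels and blotted to PVDF. Specific primary antibodies for 2 h at room temperature, then peroxidase secondary for 60 min, ECL detection. Membranes stripped and reprobed for β-actin as loading control.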

[2] = test system: MCF7; assay: Antiproliferative activity against human MCF7 cells after 72 hrs by MTT assay; assay type: functional, cell-based; details: MCF7, 72 h
[3] = test system: HeLa; assay: Induction of survivin phosphorylation at Thr34 in human HeLa cells at 250 to 500 nM after 24 to 48 hrs by Western blot analysis
[4] = test system: A549; assay: Resistance ratio of IC50 for human taxol-resistant A549-T12 cells expressing tubulin mutant gene to IC50 for human A549 cells; assay type: functional
[5] = test system: Jurkat; assay: Antiproliferative activity against human Jurkat cells after 72 hrs by MTT assay; assay type: functional, cell-based
Method in brief: (§2)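 Cells seeded at 8 × 10³ per well and incubated 18 h at 37 °C, 5% CO₂, then exposed to a range of compound concentrations for 72 h at 37 °C. Jurkat and HL-60 were grown in RPMI-1640, the others in DMEM, with penicillin, streptomycin and 10% FBS. DMSO stocks (10 mM); DMSO ≤0.25% final. Viability by MTT. […] Mean ± SE of ≥3 independent experiments.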

[6] = test system: HeLa; assay: Induction of apoptosis in human HeLa cells assessed as mitochondrial polarization; assay type: functional, cell-based
[7] = test system: HL-60; assay: Antiproliferative activity against human HL60 cells after 72 hrs by MTT assay; assay type: functional, cell-based; details: HL-60, 72 h
[8] = Antiproliferative activity against human taxol-resistant A549-T12 cells expressing tubulin mutant gene after 72 hrs by MTT assay; assay type: functional, cell-based; details: A549, 72 h
Method in brief: (§3)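 Resistant sublines cultured under selection: LoVo^Doxo (doxorubicin-resistant LoVo subclone) in complete Ham's F12 with doxorubicin 0.1 μg/mL; A549-T12 in complete DMEM with taxol 12 nM. Seeded at 8 × 10³ per well, 18 h preincubation, then 72 h compound exposure at 37 °C. MTT read-out.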

[9] = test system: PBL; assay: Growth inhibition of PHA-stimulated human PBL after 72 hrs by MTT assay; assay type: functional
[10] = test system: HeLa; assay: Induction of apoptosis in human HeLa cells assessed as effect on caspase-9 activation at 250 to 500 nM after 24 to 48 hrs by Western blot analysis; assay type: functional, cell-based; method in brief: as §1
[11] = test system: HeLa; assay: Induction of apoptosis in human HeLa cells assessed as caspase-3 activation at 250 to 500 nM after 24 to 48 hrs by Western blot analysis; assay type: functional, cell-based; method in brief: as §1
[12] = test system: Jurkat; assay: Cell cycle arrest in human Jurkat cells assessed as accumulation of cells at G2/M phase at 125 nM after 24 hrs by propidium iodide staining based flow cytometric analysis; assay type: functional
Method in brief: (§4)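 HeLa or Jurkat cells (5 × 10⁵, exponential growth) treated 24 h with 31–500 nM compound. Cells fixed in ice-cold 70% ethanol, treated with lysis buffer containing RNase A and 0.1% Triton X-100, then stained with propidium iodide. DNA content measured by flow cytometry to give phase distribution. Mean ± SEM of three independent experiments.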

[13] = test system: HeLa; assay: Induction of apoptosis in human HeLa cells assessed as disappearance of uncleaved caspase-2 protein at 250 to 500 nM after 24 to 48 hrs by Western blot analysis; assay type: functional, cell-based; method in brief: as §1
[14] = test system: HeLa; assay: Antiproliferative activity against human HeLa cells after 72 hrs by MTT assay; assay type: functional, cell-based
[15] = test system: HeLa; assay: Cell cycle arrest in human HeLa cells assessed as accumulation of cells at G2/M phase at 125 nM after 24 hrs by propidium iodide staining based flow cytometric analysis; assay type: functional; method in brief: as §4
[16] = test system: HeLa; assay: Effect on cyclin B expression in human HeLa cells at 250 to 500 nM after 24 hrs by Western blot analysis; assay type: functional, cell-based; method in brief: as §1
[17] = test system: HeLa; assay: Induction of apoptosis in human HeLa cells assessed as appearance of cleaved caspase-8 protein at 250 to 500 nM after 24 to 48 hrs by Western blot analysis; assay type: functional, cell-based; method in brief: as §1
[18] = Growth inhibition of human resting PBL after 72 hrs by MTT assay; assay type: cell-based; details: resting peripheral blood lymphocytes (PBL)
[19] = test system: HeLa; assay: Induction of apoptosis in human HeLa cells assessed as increase in caspase-3-mediated PARP cleavage at 250 to 500 nM after 24 to 48 hrs by Western blot analysis; assay type: functional, cell-based; method in brief: as §1
[20] = target: T1, M-phase inducer phosphatase 3 (Homo sapiens) (UniProt P30307); assay: Induction of cdc25C phosphorylation in human HeLa cells assessed as cdc2 kinase dephosphorylation at Tyr15 in human HeLa cells at 250 to 500 nM after 24 to 48 hrs by Western blot analysis; assay type: cell-based; method in brief: as §1
T1 sequence (whole entry): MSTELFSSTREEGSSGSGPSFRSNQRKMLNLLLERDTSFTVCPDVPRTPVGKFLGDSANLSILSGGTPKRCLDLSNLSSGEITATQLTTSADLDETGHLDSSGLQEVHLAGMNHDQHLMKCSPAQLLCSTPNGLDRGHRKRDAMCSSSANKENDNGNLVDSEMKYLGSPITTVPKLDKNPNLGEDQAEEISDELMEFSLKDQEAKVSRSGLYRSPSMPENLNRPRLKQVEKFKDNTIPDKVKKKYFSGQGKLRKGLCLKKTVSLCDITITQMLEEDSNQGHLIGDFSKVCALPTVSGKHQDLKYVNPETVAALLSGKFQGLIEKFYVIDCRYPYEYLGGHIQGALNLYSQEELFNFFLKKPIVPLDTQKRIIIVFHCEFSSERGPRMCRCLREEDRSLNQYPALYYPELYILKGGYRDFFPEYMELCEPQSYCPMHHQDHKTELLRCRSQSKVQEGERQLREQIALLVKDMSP

[21] = test system: HT-29; assay: Antiproliferative activity against human HT-29 cells after 72 hrs by MTT assay; assay type: functional, cell-based; details: HT-29, 72 h
[22] = test system: HeLa; assay: Downregulation of Bcl-2 expression in human HeLa cells at 250 to 500 nM after 24 to 48 hrs by Western blot analysis; assay type: functional, cell-based; method in brief: as §1
[23] = target: T1, M-phase inducer phosphatase 3 (Homo sapiens); assay: Induction of cdc25C phosphorylation in human HeLa cells at 250 to 500 nM after 24 to 48 hrs by Western blot analysis; assay type: cell-based; method in brief: as §1
[24] = organism: Bos taurus; assay: Displacement of [3H]colchicine from tubulin in bovine brain at 5 uM DEAE-cellulose filter method
[25] = test system: LoVo; assay: Antiproliferative activity against human LoVo cells after 72 hrs by MTT assay; assay type: functional, cell-based; method in brief: as §2
[26] = test system: HeLa; assay: Downregulation of Xiap expression in human HeLa cells at 250 to 500 nM after 24 hrs by Western blot analysis; assay type: functional, cell-based; method in brief: as §1
[27] = Antiproliferative activity against human vinblastine-resistant CEM/VBL100 cells overexpressing P-glycoprotein after 72 hrs by MTT assay; assay type: functional, cell-based; details: CEM/VBL100, 72 h
[28] = test system: HeLa; assay: Effect on Bax expression in human HeLa cells at 250 to 500 nM after 24 to 48 hrs by Western blot analysis; assay type: functional, cell-based; method in brief: as §1
[29] = Inhibition of bovine brain tubulin polymerization preincubated for 15 mins by turbidimetric analysis; set-up: species or system Bos taurus
Method in brief: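 Bovine brain tubulin (10 μM) in glutamate buffer preincubated with varying compound concentrations for 15 min at 30 °C, then chilled to 0 °C. GTP 0.4 mM added and mixtures warmed to 30 °C in a spectrophotometer; assembly followed by turbidity at 350 nm.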

[30] = test system: CCRF-CEM; assay: Resistance ratio of IC50 for human vinblastine-resistant CEM/VBL100 cells overexpressing P-glycoprotein to IC50 for human CEM cells; assay type: functional
[31] = test system: HeLa; assay: Induction of apoptosis in human HeLa cells assessed as ROS production; assay type: functional, cell-based
[32] = test system: LoVo; assay: Resistance ratio of IC50 for human doxorubicin-resistant LoVo/DX cells overexpressing P-glycoprotein to IC50 for human LoVo cells; assay type: functional
[33] = test system: CCRF-CEM; assay: Antiproliferative activity against human CEM cells after 72 hrs by MTT assay; assay type: functional, cell-based
[34] = Antiproliferative activity against human doxorubicin-resistant LoVo/DX cells overexpressing P-glycoprotein after 72 hrs by MTT assay; assay type: functional, cell-based; method in brief: as §3
[35] = test system: HeLa; assay: Induction of apoptosis in human HeLa cells at 500 nM after 24 to 48 hrs by Annexin V-FITC/propidium iodide staining based biparametric cytofluorimetric analysis; assay type: functional, cell-based
Method in brief: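 HeLa cells treated at 250 or 500 nM for 24 or 48 h, then labelled with annexin-V-FITC (phosphatidylserine) plus propidium iodide. Red and green fluorescence measured by biparametric flow cytometry. Mean ± SEM of three independent experiments.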

[36] = test system: A549; assay: Antiproliferative activity against human A549 cells after 72 hrs by MTT assay; assay type: functional, cell-based; details: A549, 72 h

SMILES: COc1cc(-c2nc(C)sc2-c2ccc(C(F)(F)F)cc2)cc(OC)c1OC
IC50 [2]: > 10000 nM | IC50 [5]: 7110 nM | IC50 [7]: > 10000 nM | IC50 [36]: 4290 nM | IC50 [14]: 3830 nM | IC50 [21]: 396 nM

SMILES: CNc1nc(-c2cc(OC)c(OC)c(OC)c2)c(-c2ccc(OC)cc2)s1
IC50 [2]: 37.6 nM | Ratio IC50 [4]: 0.9 | IC50 [5]: 34.3 nM | IC50 [7]: 27.3 nM | IC50 [8]: 125 nM | IC50 [36]: 138 nM | IC50 [14]: 70.1 nM | IC50 [21]: 6.3 nM | inhibition [24]: 61% | IC50 [25]: 190 nM | IC50 [27]: 15 nM | IC50 [29]: 1300 nM | Ratio IC50 [30]: 1.5 | Ratio IC50 [32]: 0.8 | IC50 [33]: 10 nM | IC50 [34]: 152 nM

SMILES: CCOc1ccc(-c2sc(N(C)C)nc2-c2cc(OC)c(OC)c(OC)c2)cc1
IC50 [2]: > 10000 nM | IC50 [5]: 4150 nM | IC50 [7]: 303 nM | IC50 [36]: > 10000 nM | IC50 [14]: 3260 nM | IC50 [21]: 6030 nM | IC50 [29]: > 20000 nM

SMILES: CNc1nc(-c2cc(OC)c(OC)c(OC)c2)c(-c2ccc(C(F)(F)F)cc2)s1
IC50 [2]: 7280 nM | IC50 [5]: 3010 nM | IC50 [7]: 3170 nM | IC50 [36]: 4560 nM | IC50 [14]: 3400 nM | IC50 [21]: 1240 nM

SMILES: COc1cccc2c1C(=O)c1c(O)c3c(c(O)c1C2=O)C[C@@](O)(C(=O)CO)C[C@@H]3O[C@H]1C[C@H](N)[C@H](O)[C@H](C)O1 [DOXORUBICIN]
IC50 [34]: 13200 nM

Further lines, with some results ahead:

IC50 [2]: 33.4 nM | IC50 [5]: 48.6 nM | IC50 [7]: 205 nM | IC50 [14]: 82.1 nM | Activity [20]: Active | IC50 [21]: 702 nM | Activity [23]: Active | inhibition [24]: 66% | IC50 [25]: 72 nM | IC50 [29]: 1100 nM | IC50 [33]: 61 nM
SMILES: COc1cc(-c2nc(C)sc2-c2ccc3ccccc3c2)cc(OC)c1OC
Activity [1]: Active | Activity [3]: Active | Ratio IC50 [4]: 1 | Activity [6]: Active | IC50 [8]: 121 nM | GI50 [9]: 285 nM | Activity [10]: inactive | Activity [11]: Active | Activity [12]: Active | Activity [13]: Active | Activity [15]: Active | Activity [16]: inactive | Activity [17]: Active | GI50 at 72 h [18]: 1270 nM | Activity [19]: Active | Activity [22]: Active | Activity [26]: Active | IC50 [27]: 88 nM | Activity [28]: inactive | Ratio IC50 [30]: 1.4 | Activity [31]: Active | Ratio IC50 [32]: 2.1 | IC50 [34]: 150 nM | Activity [35]: Active

IC50 [2]: 1740 nM | IC50 [5]: 517 nM | IC50 [7]: 1510 nM | IC50 [36]: 1950 nM | IC50 [14]: 1100 nM | IC50 [21]: 722 nM
SMILES: COc1cc(-c2nc(C)sc2-c2ccc(C)cc2)cc(OC)c1OC

IC50 [2]: 10.1 nM | IC50 [5]: 19 nM | IC50 [7]: 18.1 nM | IC50 [36]: 125 nM | IC50 [14]: 69.1 nM | IC50 [21]: 423 nM | inhibition [24]: 68% | IC50 [29]: 1200 nM
SMILES: CNc1nc(-c2cc(OC)c(OC)c(OC)c2)c(-c2ccc(C)cc2)s1

Source: ChEMBL document CHEMBL2202972, “Synthesis and biological evaluation of 2-substituted-4-(3',4',5'-trimethoxyphenyl)-5-aryl thiazoles as anticancer agents” (Bioorg Med Chem, 2012)
